Laboratory results taken from ChEMBL document CHEMBL1152560, “Substituted 2-arylbenzothiazoles as kinase inhibitors: hit-to-lead optimization” (Bioorg Med Chem, 2009).

How the values were obtained:
Aurora kinase B = Aurora kinase B (Homo sapiens, UniProt Q96GD4); assay: Inhibition of Aurora-B by microplate scintillation counting
Procedure, shortened: (§1)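 Substrates: tetra(LRRWSLG) for Aurora A/B; poly(Ala,Glu,Lys,Tyr)6:2:5:1 for PDGFRβ; poly(Glu,Tyr)4:1 for TIE2 and VEGFR2. Stopped with 2% H3PO4.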

[1] = molecular target: Platelet-derived growth factor receptor beta (Homo sapiens, UniProt P09619); assay: Inhibition of PDGFRbeta by microplate scintillation counting; procedure, shortened: as §1
[2] = molecular target: Vascular endothelial growth factor receptor 2 (Homo sapiens, UniProt P35968); assay: Inhibition of VEGFR2 by microplate scintillation counting
Angiopoietin-1 receptor [3] = molecular target: T1, Angiopoietin-1 receptor (Homo sapiens, UniProt Q02763); assay: Inhibition of TIE2 by microplate scintillation counting
Angiopoietin-1 receptor [4] = molecular target: T1, Angiopoietin-1 receptor; assay: Inhibition of TIE2 in human HCT116 cells by cellular phosphorylation assay; format: cell-based, HCT-116
Procedure, shortened: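 TIE2 autophosphorylation in cells expressing the receptor. Compound was applied, cells were stimulated, then lysed with phosphoprotein levels preserved. Phosphorylation was quantified by sandwich ELISA with a receptor-specific capture antibody and anti-phosphotyrosine antibody, relative to the stimulated high control.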

[5] = molecular target: T2, Epidermal growth factor receptor (Homo sapiens, UniProt P00533); assay: Inhibition of EGFR in human HCT116 cells by cellular phosphorylation assay
Aurora kinase A = molecular target: T3, Aurora kinase A (Homo sapiens, UniProt O14965); assay: Inhibition of Aurora-A by microplate scintillation counting; procedure, shortened: as §1
T3 sequence (O14965 whole entry): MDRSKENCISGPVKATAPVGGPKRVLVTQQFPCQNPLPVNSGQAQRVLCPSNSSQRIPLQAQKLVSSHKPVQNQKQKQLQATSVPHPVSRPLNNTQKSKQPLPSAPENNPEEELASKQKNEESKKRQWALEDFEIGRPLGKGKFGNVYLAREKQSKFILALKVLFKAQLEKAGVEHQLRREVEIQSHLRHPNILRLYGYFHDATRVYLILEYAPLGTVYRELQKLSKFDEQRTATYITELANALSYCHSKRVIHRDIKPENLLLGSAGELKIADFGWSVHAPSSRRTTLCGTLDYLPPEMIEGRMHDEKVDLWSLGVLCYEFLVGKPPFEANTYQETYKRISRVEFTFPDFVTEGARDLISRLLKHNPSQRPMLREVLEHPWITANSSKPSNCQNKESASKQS

[6] = molecular target: Vascular endothelial growth factor receptor 3 (Homo sapiens, UniProt P35916); assay: Inhibition of VEGFR3 by microplate scintillation counting
Procedure, shortened: (§2)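 Radiometric FlashPlate assay using recombinant kinase (10–200 ng/well) with poly(Glu,Tyr)4:1 substrate. Buffer: 60 mM HEPES-NaOH pH 7.5, 3 mM MgCl2, 3 mM MnCl2, 3 µM orthovanadate, 1.2 mM DTT, PEG 20000, 1 µM [γ-33P]-ATP. Run 80 min at 30 °C, stopped with H3PO4, and 33P incorporation counted.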

[7] = molecular target: T2, Epidermal growth factor receptor; assay: Inhibition of wild type EGF-R by microplate scintillation counting
[8] = molecular target: Receptor tyrosine-protein kinase erbB-2 (Homo sapiens, UniProt P04626); assay: Inhibition of ERBB2 by microplate scintillation counting; procedure, shortened: as §2

T1 sequence (Q02763 whole entry): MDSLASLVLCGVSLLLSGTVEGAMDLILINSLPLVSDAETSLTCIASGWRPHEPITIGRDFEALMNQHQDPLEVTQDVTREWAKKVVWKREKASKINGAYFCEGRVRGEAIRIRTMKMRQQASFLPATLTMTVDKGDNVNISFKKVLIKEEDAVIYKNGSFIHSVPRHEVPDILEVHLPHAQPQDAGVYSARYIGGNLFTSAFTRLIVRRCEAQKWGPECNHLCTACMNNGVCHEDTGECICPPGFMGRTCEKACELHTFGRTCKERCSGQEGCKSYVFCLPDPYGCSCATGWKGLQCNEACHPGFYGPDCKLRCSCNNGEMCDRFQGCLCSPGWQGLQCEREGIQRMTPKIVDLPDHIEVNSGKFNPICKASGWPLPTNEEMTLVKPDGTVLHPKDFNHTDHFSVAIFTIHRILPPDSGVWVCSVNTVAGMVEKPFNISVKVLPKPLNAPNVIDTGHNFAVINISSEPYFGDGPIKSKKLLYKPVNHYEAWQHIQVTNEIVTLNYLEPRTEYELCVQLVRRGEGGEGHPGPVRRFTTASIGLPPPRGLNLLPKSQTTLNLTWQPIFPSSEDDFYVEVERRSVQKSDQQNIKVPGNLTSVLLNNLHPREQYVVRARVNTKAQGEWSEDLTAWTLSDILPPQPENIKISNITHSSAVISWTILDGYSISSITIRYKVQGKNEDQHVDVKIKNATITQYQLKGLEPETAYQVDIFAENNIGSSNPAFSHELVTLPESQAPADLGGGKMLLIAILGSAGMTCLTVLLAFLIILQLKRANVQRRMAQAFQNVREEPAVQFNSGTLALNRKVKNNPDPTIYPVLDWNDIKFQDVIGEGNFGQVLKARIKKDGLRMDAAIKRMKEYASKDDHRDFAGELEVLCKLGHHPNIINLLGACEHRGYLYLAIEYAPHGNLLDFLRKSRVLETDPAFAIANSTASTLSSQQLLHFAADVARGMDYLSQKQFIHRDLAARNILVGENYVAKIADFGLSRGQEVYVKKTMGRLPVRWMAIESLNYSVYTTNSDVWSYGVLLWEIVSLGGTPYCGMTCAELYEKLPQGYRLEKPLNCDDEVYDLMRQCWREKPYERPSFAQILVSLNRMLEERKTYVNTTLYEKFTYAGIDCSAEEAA
T2 sequence (P00533 whole entry): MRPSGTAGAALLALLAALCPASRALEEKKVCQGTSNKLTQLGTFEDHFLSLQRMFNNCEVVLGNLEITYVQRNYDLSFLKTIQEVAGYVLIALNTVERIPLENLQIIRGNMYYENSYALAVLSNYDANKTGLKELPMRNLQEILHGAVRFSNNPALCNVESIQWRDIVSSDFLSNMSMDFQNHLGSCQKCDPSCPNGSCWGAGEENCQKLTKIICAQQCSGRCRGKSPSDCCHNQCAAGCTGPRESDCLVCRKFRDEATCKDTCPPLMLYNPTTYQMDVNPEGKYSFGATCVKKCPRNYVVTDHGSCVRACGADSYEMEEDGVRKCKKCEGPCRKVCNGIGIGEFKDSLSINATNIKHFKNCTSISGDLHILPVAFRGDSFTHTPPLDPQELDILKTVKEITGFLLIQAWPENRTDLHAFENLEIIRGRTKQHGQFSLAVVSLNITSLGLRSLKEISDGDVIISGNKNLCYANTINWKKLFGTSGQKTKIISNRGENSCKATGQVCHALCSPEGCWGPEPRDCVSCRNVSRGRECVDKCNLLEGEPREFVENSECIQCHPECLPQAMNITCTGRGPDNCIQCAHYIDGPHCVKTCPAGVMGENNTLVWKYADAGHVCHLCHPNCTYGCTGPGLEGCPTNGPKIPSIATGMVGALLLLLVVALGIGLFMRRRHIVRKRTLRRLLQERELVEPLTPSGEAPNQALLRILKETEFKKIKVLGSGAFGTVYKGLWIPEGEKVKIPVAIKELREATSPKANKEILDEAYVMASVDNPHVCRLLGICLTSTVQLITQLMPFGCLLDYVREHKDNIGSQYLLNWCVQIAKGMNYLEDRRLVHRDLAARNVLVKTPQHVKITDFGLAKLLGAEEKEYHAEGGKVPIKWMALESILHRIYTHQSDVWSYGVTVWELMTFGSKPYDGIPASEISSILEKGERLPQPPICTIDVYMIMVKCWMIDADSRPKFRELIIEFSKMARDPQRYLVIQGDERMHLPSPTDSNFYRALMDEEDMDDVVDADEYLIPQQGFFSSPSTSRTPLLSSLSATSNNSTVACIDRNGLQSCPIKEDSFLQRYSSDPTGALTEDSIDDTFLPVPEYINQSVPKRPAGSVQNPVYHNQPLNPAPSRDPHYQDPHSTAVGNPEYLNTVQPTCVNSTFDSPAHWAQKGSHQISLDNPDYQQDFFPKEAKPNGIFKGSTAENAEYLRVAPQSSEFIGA
Vascular endothelial growth factor receptor 3, sequence (P35916 whole entry): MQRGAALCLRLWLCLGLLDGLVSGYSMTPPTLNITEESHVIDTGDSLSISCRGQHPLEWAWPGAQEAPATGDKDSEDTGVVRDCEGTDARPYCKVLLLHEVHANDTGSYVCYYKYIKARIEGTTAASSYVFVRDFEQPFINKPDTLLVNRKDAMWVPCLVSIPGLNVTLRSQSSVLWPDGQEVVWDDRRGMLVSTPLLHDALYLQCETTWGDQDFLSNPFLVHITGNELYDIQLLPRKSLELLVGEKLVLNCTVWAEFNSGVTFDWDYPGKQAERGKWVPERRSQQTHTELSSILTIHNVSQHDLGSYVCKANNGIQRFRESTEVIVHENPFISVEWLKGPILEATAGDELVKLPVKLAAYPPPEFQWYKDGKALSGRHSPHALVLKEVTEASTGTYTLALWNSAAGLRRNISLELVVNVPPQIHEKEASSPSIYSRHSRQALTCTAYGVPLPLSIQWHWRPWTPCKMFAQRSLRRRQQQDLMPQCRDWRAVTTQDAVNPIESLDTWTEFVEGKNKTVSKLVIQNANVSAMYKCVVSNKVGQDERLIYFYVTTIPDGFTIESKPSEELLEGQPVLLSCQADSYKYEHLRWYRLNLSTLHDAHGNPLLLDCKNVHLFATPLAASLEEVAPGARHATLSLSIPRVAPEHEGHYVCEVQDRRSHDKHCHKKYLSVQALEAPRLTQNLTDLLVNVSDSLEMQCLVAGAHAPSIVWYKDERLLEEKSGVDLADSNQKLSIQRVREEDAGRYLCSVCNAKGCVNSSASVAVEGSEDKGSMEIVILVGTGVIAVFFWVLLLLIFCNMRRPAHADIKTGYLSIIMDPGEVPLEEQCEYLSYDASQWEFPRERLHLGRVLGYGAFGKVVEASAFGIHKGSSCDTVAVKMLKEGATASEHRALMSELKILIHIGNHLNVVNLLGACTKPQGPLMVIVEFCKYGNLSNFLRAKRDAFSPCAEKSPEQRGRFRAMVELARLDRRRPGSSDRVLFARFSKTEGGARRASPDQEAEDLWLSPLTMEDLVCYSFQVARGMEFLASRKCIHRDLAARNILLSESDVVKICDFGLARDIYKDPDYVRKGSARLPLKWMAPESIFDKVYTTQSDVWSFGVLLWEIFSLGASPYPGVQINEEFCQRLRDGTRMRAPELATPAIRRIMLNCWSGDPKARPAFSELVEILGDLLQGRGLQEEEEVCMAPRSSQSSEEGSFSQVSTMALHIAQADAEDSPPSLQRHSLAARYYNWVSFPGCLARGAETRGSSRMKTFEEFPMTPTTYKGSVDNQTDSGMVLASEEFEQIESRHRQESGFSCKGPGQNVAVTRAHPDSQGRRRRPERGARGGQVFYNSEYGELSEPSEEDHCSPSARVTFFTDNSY
Platelet-derived growth factor receptor beta, sequence (P09619 whole entry): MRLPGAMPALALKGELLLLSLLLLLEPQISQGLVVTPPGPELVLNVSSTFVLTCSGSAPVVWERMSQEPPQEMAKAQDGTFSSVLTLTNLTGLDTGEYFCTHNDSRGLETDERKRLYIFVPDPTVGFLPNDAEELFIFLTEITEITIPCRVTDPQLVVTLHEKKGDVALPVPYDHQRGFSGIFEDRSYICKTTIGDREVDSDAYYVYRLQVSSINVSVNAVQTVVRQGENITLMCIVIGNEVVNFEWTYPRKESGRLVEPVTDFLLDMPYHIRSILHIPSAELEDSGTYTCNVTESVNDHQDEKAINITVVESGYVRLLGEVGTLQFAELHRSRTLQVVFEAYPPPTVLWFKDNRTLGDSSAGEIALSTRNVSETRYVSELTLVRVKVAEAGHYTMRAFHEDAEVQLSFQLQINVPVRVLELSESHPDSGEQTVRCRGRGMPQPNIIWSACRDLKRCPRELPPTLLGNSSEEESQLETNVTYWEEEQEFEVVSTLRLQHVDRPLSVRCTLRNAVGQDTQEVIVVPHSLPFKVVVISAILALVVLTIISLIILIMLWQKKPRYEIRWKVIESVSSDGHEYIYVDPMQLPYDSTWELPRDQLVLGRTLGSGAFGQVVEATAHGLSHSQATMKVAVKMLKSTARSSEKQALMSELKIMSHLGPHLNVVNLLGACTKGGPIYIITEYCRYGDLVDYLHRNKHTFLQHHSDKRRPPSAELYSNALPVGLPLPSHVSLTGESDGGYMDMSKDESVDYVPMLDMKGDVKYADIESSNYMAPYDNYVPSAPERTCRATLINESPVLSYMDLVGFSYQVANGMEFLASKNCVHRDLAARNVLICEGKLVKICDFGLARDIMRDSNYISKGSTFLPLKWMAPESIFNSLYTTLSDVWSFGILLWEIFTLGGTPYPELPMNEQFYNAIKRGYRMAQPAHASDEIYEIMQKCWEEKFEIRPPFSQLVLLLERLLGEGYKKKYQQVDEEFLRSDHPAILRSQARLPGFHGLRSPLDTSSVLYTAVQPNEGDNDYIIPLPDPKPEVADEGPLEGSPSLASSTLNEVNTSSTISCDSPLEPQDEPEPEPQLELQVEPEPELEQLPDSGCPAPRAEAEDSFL

IC50 (Aurora kinase B): 0.027 µM
IC50 [1]: 2.1 µM
IC50 [2]: 0.044 µM
IC50 (Angiopoietin-1 receptor [3]): 0.009 µM
EC50 (Angiopoietin-1 receptor [4]): > 10 µM
EC50 [5]: > 10 µM
IC50 (Aurora kinase A): 0.009 µM
IC50 [6]: 0.21 µM
IC50 [7]: 0.43 µM
IC50 [8]: 0.3 µM
SMILES: COc1cc2c(Nc3ccc(-c4nc5ccccc5s4)c(F)c3)ncnc2cc1OCCCN1CCN(C)CC1
